Series [1] has as its system Rattus norvegicus. Nature of the series: Toxicity in rat assessed as time spent on rotarod at 3 mg/kg, po after 1 hr by rotarod test. On the set-up: dose 3 mg/kg, route oral. Conditions: in vivo. The format is organism-based. The procedure, abridged:
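Rats, n = 8 per dose, dosed po in 0.25% Methocel 1 h before testing, at 0, 1.0, 3.0, 10, 30 and 100 mg/kg. Read-out is time on rotorod (s), mean ± SEM, compared with the vehicle (zero-dose) group.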
For orientation: Falling from the rotarod earlier than controls is read as motor impairment.

The nature of series [2]: Oral bioavailability in rat at 5 mg/kg. The format is ADME, organism-based. The note with it: in vivo. The procedure, abridged:
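Rats (n = 3) were dosed at 1 mg/kg iv in 10% DMAC, 70% propylene glycol and deionized water, and at 5 mg/kg po in 0.5% methylcellulose.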

The nature of series [3]: Plasma concentration in spontaneously breathing dog at 5 mg/kg, iv after 60 mins. The format is ADME, organism-based, Canis lupus familiaris. Set-up: dose 5 mg/kg, route intravenous. In short, it runs like this: (§1)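 Spontaneously breathing, barbiturate-anesthetized mongrel dogs (n = 4) infused iv at 5.0 mg/kg over 6 min. Total pooled plasma concentrations taken at 6, 15, 30 and 60 min.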

Series [4] relates to Canis familiaris. Nature of the series: Effect on respiratory function in spontaneously breathing mongrel dog assessed as change in tidal volume at 5 mg/kg after intravenous infusion for 6 mins (RVb= 5.8+/-3.8 %). The format is functional, Canis lupus familiaris.
The test system of series [5] is Canis familiaris. The series can be described thus: Effect on respiratory function in spontaneously breathing mongrel dog assessed as change in respiration rate at 5 mg/kg after intravenous infusion for 15 mins (RVb= -6.4+/-4.0 %). The series is classed as functional, Canis lupus familiaris.
Series [6] deals with Canis familiaris. The series can be described thus: Effect on respiratory function in spontaneously breathing mongrel dog assessed as change in intrapleural pressure at 5 mg/kg after intravenous infusion for 6 mins (RVb= -21.2+/-26.5 %). The series is classed as functional, Canis lupus familiaris.
The nature of series [7]: Cmax in Beagle dog at 1 mg/kg, po by cassette dosing. The format is ADME, organism-based, Canis lupus familiaris. On the set-up: dose 1 mg/kg, route oral. Conditions: in vivo.
Series [8] has as its system Canis familiaris. The series can be described thus: Effect on respiratory function in spontaneously breathing mongrel dog assessed as change in minute volume at 5 mg/kg after intravenous infusion for 6 mins (RVb= -3.6+/-7.5 %). The format is functional, Canis lupus familiaris.
Series [9] in a line: Plasma concentration in dog at 1 mg/kg after intravenous infusion for 30 mins. On the set-up: dose 1 mg/kg, route intravenous. The format is ADME, organism-based, Canis lupus familiaris.
In series [10] the test system is Rattus norvegicus. Nature of the series: Ex vivo receptor occupancy of CRF receptor in rat brain at 30 mg/kg, po by [125I]sauvagine binding and autoradiography relative to control. The format is functional. In short, it runs like this: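 Rats were given 0.3, 1, 3, 10 or 30 mg/kg po in 0.25% Methocel 60 min before sacrifice. Brains were removed, sectioned and frozen at −80 °C. Ex vivo CRF receptor binding gave occupancy relative to vehicle-treated rats, reported as mean ± SEM.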

Series [11] relates to Canis familiaris. Nature of the series: Effect on respiratory function in spontaneously breathing mongrel dog assessed as change in pulmonary compliance at 5 mg/kg after intravenous infusion for 30 mins (RVb= -2.8+/-4.0 %). The series is classed as functional, Canis lupus familiaris.
Series [12] concerns Canis familiaris. The series can be described thus: Effect on respiratory function in spontaneously breathing mongrel dog assessed as change in heart rate at 5 mg/kg after intravenous infusion for 30 mins (RVb= -0.9+/-3.8 %). The series is classed as functional, Canis lupus familiaris.
Series [13] concerns Canis familiaris. The series can be described thus: Effect on respiratory function in spontaneously breathing mongrel dog assessed as change in respiration rate at 5 mg/kg after intravenous infusion for 60 mins (RVb= -19.5+/-16.3 %). The series is classed as functional, Canis lupus familiaris.
Series [14] relates to Rattus norvegicus. Nature of the series: Effect on acute renal function in rat assessed as change in urine sodium level per 100 gm body weight at 30 mg/kg, po (RVb= 49.9+/-3.1 mg/dl). The series is classed as functional.
A short description of series [15]: Elimination half life in chimpanzee at 1 mg/kg, po. The series is classed as ADME, organism-based, Pan troglodytes. Set-up: dose 1 mg/kg, route oral. Conditions: in vivo, read-out: beta t1/2 (converted). The procedure, abridged:
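Two alert chimpanzees were given 1 mg/kg po as a 1 mg/mL suspension in 50:50 (v/v) 0.5% methylcellulose and Tang orange juice containing 1% Tween-80. EDTA blood was taken predose and at 2–96 h. Bioavailability was calculated against a 0.5 mg/kg iv dose given to one animal.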

A short description of series [16]: Plasma concentration in dog at 0.3 mg/kg after intravenous infusion for 30 mins. The series is classed as ADME, organism-based, Canis lupus familiaris. On the set-up: dose 0.3 mg/kg, route intravenous.
Series [17] can be described thus: Cmax in rat at 5 mg/kg, po. Conditions: in vivo. The series is classed as ADME, organism-based. On the set-up: dose 5 mg/kg, route oral. In short, it runs like this: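 Rats (n = 3) received 1 mg/kg iv in 10% DMAC, 70% propylene glycol and deionized water, or 5 mg/kg orally in 0.5% methylcellulose.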
Series [18] deals with Rattus norvegicus. The series can be described thus: Anxiolytic activity in rat assessed as decrease in latency to exit dark chamber at 3 mg/kg, po by defensive withdrawal test relative to untreated control. The series is classed as functional. On the set-up: scale not given: the % may be the effect or the level left. The procedure, abridged:
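Rat defensive withdrawal: latency to leave the dark chamber and explore the open field, maximum 900 s. Dosed orally in 0.25% Methocel 60 min before testing; n = 8 per dose, mean ± SEM. Analysed by Kruskal–Wallis followed by Mann–Whitney U against vehicle.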

The test system of series [19] is Rattus norvegicus. Nature of the series: Effect on acute renal function in rat assessed as change in urine protein level per 100 gm body weight at 30 mg/kg, po (RVb= 12.0+/-2.4 mg/dl). The format is functional.
Series [20] deals with T1, Substance-K receptor (Homo sapiens) (UniProt P21452).
T1 sequence (whole entry): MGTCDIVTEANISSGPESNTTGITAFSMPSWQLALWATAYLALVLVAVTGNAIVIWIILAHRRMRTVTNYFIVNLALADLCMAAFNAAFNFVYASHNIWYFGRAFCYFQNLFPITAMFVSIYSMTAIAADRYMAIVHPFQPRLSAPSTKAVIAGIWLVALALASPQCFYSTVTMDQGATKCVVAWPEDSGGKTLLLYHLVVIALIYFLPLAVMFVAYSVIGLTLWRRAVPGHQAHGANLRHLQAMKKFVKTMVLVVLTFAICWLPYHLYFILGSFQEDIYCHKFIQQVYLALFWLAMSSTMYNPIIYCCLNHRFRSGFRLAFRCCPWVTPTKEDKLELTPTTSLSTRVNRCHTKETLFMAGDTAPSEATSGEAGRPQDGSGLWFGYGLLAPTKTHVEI
The series can be described thus: Inhibition of ligand binding in neurokinin 2 receptor. Set-up: scale not given: the % may be the effect or the level left. The procedure, abridged:
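Screened at 10^-7 and 10^-5 M for binding inhibition, then taken to a dose–response on the human neurokinin 2 receptor. IC50 is based on two experiments.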

Series [21] has as its target T2, Adenosine receptor A1 (Rattus norvegicus, UniProt P25099).
T2 sequence (P25099 whole entry): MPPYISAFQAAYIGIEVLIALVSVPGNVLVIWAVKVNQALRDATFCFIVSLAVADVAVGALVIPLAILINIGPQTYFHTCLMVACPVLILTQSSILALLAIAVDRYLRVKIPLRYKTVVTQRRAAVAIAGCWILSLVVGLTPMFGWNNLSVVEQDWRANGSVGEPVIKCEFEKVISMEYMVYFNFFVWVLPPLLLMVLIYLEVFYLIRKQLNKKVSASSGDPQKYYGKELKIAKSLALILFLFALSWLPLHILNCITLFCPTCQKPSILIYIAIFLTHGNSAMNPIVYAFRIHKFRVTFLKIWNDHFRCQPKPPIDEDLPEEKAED
The series can be described thus: Binding affinity to rat adenosine A1 receptor expressed in CHO cells. The series is classed as cell-based. The procedure, abridged:
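Cloned rat adenosine A1 receptor transfected into CHO cells, part of a contracted screen.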

Series [22] in a line: Plasma concentration in spontaneously breathing dog at 5 mg/kg, iv after 15 mins. On the set-up: dose 5 mg/kg, route intravenous. The format is ADME, organism-based, Canis lupus familiaris. In short, it runs like this:
as §1

Series [23] deals with Rattus norvegicus. Nature of the series: Effect on acute renal function in rat assessed as change in urine phosphate level per 100 gm body weight at 30 mg/kg, po (RVb= 8.7+/-2.3 mg/dl). The series is classed as functional.
Series [24] has as its system Canis familiaris. Nature of the series: Effect on respiratory function in spontaneously breathing mongrel dog assessed as change in intrapleural pressure at 5 mg/kg after intravenous infusion for 60 mins (RVb= 18.5+/-19.9 %). The series is classed as functional, Canis lupus familiaris.

Each structure is given as a SMILES string. pKi: −log10 of the molar value.

What is called bioavailability is the share of a dose that reaches the circulation, judged against a reference dose that is usually intravenous. As a reminder, the Cmax is the peak of the concentration-time curve. The pKi is the negative decadic logarithm of the Ki, by convention in mol/L. As to `CC[C@@H](C)Nc1nc(C)nc2c(-c3ccc(OC)nc3C)c(C)nn12` [PEXACERFONT], in series [1], the Time came to 162 s. In addition, the bioavailability in series [2] is 40%. The concentration at 1 h in [3] came to 229 nM. Further, the Activity is on record as -3.5% in series [4]; -3.1% in series [5]; 3.3% in series [6]; 28.1% in series [8]; 85% in series [10]; -22.3% in series [11]. Further, the Activity in [12] was -2.5%; in [13], -14.6%; in series [14], 58.4 mg/dL; in [18] it was 44%; in series [19], 6.6 mg/dL; in series [20], 80%. In addition, the Activity in series [23] was determined as 4.6 mg/dL; in series [24], 0.7%. In addition, the Cmax in series [7] is 301 nM; in [17], 1260 nM. In addition, the concentration at 0.5 h in [9] was 473 nM; in series [16], 150 nM. In series [15], the half-life is 1560 min. In series [21], this molecule showed a pKi of 5.58. The same molecule showed a concentration at 0.25 h in [22] of 835 nM.

(Values after ChEMBL document CHEMBL1138476 (J Med Chem, 2009).)
